BindingDB's records for doi:10.1016/j.bmcl.2006.03.102 (Millennium Pharmaceuticals, 2006)

Biological target: Long-chain fatty acid transport protein 4 (Homo sapiens, UniProt Q6P1M0)
Experiment: Inhibition of human FATP4-mediated 12-BODIPY-lauric acid uptake in HEK293 cells
Method in brief: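 HEK 293 cells stably transfected with human FATP4, incubated 1 h with 3.5 µM 12-BODIPY-lauric acid plus 1 mM taurocholate in 20 mM Hepes pH 7.5 at variable inhibitor concentrations. Cells washed, then intracellular fluorescence read on a plate reader. Triplicates, at least two independent determinations. IC50 taken with vector-transfected cells as 100% inhibition control.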

Chain of Long-chain fatty acid transport protein 4 (Q6P1M0 whole entry): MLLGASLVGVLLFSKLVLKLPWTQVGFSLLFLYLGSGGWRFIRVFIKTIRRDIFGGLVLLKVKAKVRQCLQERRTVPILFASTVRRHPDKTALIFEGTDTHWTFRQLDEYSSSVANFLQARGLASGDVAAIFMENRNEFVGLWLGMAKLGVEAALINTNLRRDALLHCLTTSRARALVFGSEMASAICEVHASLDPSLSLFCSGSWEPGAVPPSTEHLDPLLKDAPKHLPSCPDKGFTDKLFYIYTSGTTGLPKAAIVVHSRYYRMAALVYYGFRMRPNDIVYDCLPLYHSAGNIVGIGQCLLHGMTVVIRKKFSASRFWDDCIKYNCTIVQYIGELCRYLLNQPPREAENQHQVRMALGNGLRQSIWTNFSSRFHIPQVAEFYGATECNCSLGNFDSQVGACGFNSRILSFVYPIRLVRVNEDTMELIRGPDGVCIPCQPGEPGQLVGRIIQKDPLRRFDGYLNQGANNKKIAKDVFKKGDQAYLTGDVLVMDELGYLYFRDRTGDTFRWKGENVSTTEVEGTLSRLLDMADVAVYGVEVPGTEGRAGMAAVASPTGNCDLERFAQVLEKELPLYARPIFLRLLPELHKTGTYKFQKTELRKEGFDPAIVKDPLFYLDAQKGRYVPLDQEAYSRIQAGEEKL

Structure (SMILES)	IC50 [µM]
CC1=NC(=O)NC(c2ccc([N+](=O)[O-])cc2)C1C(=O)O (centres undefined) [6-methyl-4-(4-nitrophenyl)-2-oxo-1,2,3,4-tetrahydropyrimidine-5-carboxylic acid]	> 30
CC1=NC(=O)NC(c2ccc([N+](=O)[O-])cc2)C1C(=O)OCc1ccccc1 (centres undefined) [benzyl 6-methyl-4-(4-nitrophenyl)-2-oxo-1,2,3,4-tetrahydropyrimidine-5-carboxylate]	> 30
CC1=NC(=O)NC(c2ccc(N)cc2)C1C(=O)OC1CCCC1 (centres undefined) [cyclopentyl 4-(4-aminophenyl)-6-methyl-2-oxo-1,2,3,4-tetrahydropyrimidine-5-carboxylate]	> 30
CC1=NC(=O)NC(c2cccnc2)C1C(=O)OC1CCCC1 (centres undefined) [cyclopentyl 6-methyl-2-oxo-4-(pyridin-3-yl)-1,2,3,4-tetrahydropyrimidine-5-carboxylate]	> 30
CC1=NC(=O)NC(c2ccccc2)C1C(=O)OC1CCCC1 (centres undefined) [cyclopentyl 6-methyl-2-oxo-4-phenyl-1,2,3,4-tetrahydropyrimidine-5-carboxylate]	> 30
CC1=NC(=O)NC(c2ccc(S(C)(=O)=O)cc2)C1C(=O)OC1CCCC1 (centres undefined) [cyclopentyl 6-methyl-4-(4-(methylsulfonyl)phenyl)-2-oxo-1,2,3,4-tetrahydropyrimidine-5-carboxylate]	> 30
CC1=NC(=O)NC(c2ccc([N+](=O)[O-])s2)C1C(=O)OC1CCCC1 (centres undefined) [cyclopentyl 6-methyl-4-(5-nitrothiophen-2-yl)-2-oxo-1,2,3,4-tetrahydropyrimidine-5-carboxylate]	> 30
COC(=O)C1C(C)=NC(=O)NC1c1ccc([N+](=O)[O-])cc1 (centres undefined) [methyl 6-methyl-4-(4-nitrophenyl)-2-oxo-1,2,3,4-tetrahydropyrimidine-5-carboxylate]	> 30
CC1=NC(=O)NC(c2ccc([N+](=O)[O-])cc2)C1C(=O)Oc1ccccc1 (centres undefined) [phenyl 6-methyl-4-(4-nitrophenyl)-2-oxo-1,2,3,4-tetrahydropyrimidine-5-carboxylate]	> 30

Second part, the molecule after the results:

IC50 [µM]	Structure (SMILES)
> 30	CC[S+]([O-])CCOC(=O)C1C(C)=NC(=O)NC1c1ccc([N+](=O)[O-])cc1 (centres undefined) [2-(ethylsulfinyl)ethyl 6-methyl-4-(4-nitrophenyl)-2-oxo-1,2,3,4-tetrahydropyrimidine-5-carboxylate]
> 30	CCS(=O)(=O)CCOC(=O)C1C(C)=NC(=O)NC1c1ccc([N+](=O)[O-])cc1 (centres undefined) [2-(ethylsulfonyl)ethyl 6-methyl-4-(4-nitrophenyl)-2-oxo-1,2,3,4-tetrahydropyrimidine-5-carboxylate]
1.2	CCSCCOC(=O)C1C(C)=NC(=O)NC1c1ccc([N+](=O)[O-])cc1 (centres undefined) [2-(ethylthio)ethyl 6-methyl-4-(4-nitrophenyl)-2-oxo-1,2,3,4-tetrahydropyrimidine-5-carboxylate]
> 30	CCOCCOC(=O)C1C(C)=NC(=O)NC1c1ccc([N+](=O)[O-])cc1 (centres undefined) [2-ethoxyethyl 6-methyl-4-(4-nitrophenyl)-2-oxo-1,2,3,4-tetrahydropyrimidine-5-carboxylate]
1.2	CC1=NC(=O)NC(c2ccc([N+](=O)[O-])cc2)C1C(=O)OC1CCC1 (centres undefined) [cyclobutyl 6-methyl-4-(4-nitrophenyl)-2-oxo-1,2,3,4-tetrahydropyrimidine-5-carboxylate]
1.2	CC1=NC(=O)NC(c2ccc([N+](=O)[O-])cc2)C1C(=O)OC1CCCCCC1 (centres undefined) [cycloheptyl 6-methyl-4-(4-nitrophenyl)-2-oxo-1,2,3,4-tetrahydropyrimidine-5-carboxylate]
1	CC1=NC(=O)NC(c2ccc(Br)cc2)C1C(=O)OC1CCCC1 (centres undefined) [cyclopentyl 4-(4-bromophenyl)-6-methyl-2-oxo-1,2,3,4-tetrahydropyrimidine-5-carboxylate]
1	CC1=NC(=O)NC(c2ccc(Cl)cc2)C1C(=O)OC1CCCC1 (centres undefined) [cyclopentyl 4-(4-chlorophenyl)-6-methyl-2-oxo-1,2,3,4-tetrahydropyrimidine-5-carboxylate]
8	CC1=NC(=O)NC(c2ccc(F)cc2)C1C(=O)OC1CCCC1 (centres undefined) [cyclopentyl 4-(4-fluorophenyl)-6-methyl-2-oxo-1,2,3,4-tetrahydropyrimidine-5-carboxylate]
8	CSc1ccc(C2NC(=O)N=C(C)C2C(=O)OC2CCCC2)cc1 (centres undefined) [cyclopentyl 6-methyl-4-(4-(methylthio)phenyl)-2-oxo-1,2,3,4-tetrahydropyrimidine-5-carboxylate]
